For 36 sequences, Tm and folding enthalpy results are on record in the array DNA melting data of Ke et al. (doi:10.1101/2024.01.08.574731).

The nature of data set [1]: melting temperature; fluorescence melt of hairpins on a sequencing array, two-state fit, raised by 9.35 °C to match UV melts. The conditions noted are these: sodium 0.088 M. In short, it runs like this: (§1)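 To match UV melts, fitted temperatures were raised by 9.35 °C. These fits were bootstrapped two-state models that gave melting temperature and folding enthalpy, combined by inverse variance over four replicates. The input was normalised Cy3 fluorescence of library hairpins with annealed Cy3 and quencher oligos on a sequenced MiSeq flow cell, imaged in 50 mM Na-HEPES pH 8.0, 25 mM NaCl in 2.5 °C steps up to 60 °C.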

Data set [2] in a line: folding enthalpy; higher = less favourable; fluorescence melt of hairpins on a sequencing array, two-state fit. The conditions noted are these: sodium 0.088 M. Put shortly: as §1

Regarding GGACCCTCGAAAGAGTCC (((..(((....)))))), the Tm in data set [1] worked out at 35.9 °C. For the same sequence, the folding enthalpy in data set [2] was -16.3 kcal/mol.
Taken in the same sequence, the figures for GGACCGGGAAACCGACCC ((..(((....)))..)) were 31.1 °C and -18 kcal/mol.
Turning to GGACCGTCGAAAGACTCC (((..(((....)))))), in data set [1], the Tm came to 30.7 °C. Besides, in data set [2], the folding enthalpy is -12.9 kcal/mol.
Taken in the same sequence, the figures for GGACCTCCGAAAGGATCC (((..(((....)))))) were 28.7 °C and -13.3 kcal/mol.
Taken in the same sequence, the figures for GGACCTGGAAACAGATCC (((.(((....))).))) were 40.2 °C and -28.7 kcal/mol.
Turning to GGACCTGGAAACGGGTCC (((((.(....).))))), the Tm in data set [1] is 58.3 °C. In addition, the folding enthalpy in data set [2] is -45 kcal/mol.
As for GGACGACCGAAAGGTTCC (((..(((....)))))), the Tm in data set [1] was determined as 31.3 °C. For the same sequence, the folding enthalpy in data set [2] was -13.8 kcal/mol.
Taken in the same sequence, the figures for GGACGAGCGAAAGCTTCC (((..(((....)))))) were 29.5 °C and -9.29 kcal/mol.
For GGACGCGAAAGCGAATCC ((((((....)))..))), the Tm in data set [1] was 36.5 °C. Further, the folding enthalpy in data set [2] was -13.5 kcal/mol.
In the case of GGACGCGAAAGCGCTTCC ((((((....)))..))), the Tm in data set [1] stood at 47.5 °C. For the same sequence, the folding enthalpy in data set [2] is -13.2 kcal/mol.
As for GGACGCGAAAGCGTGTCC ((((((....)))..))), the Tm in data set [1] is 54 °C. For the same sequence, in data set [2], the folding enthalpy is -12.7 kcal/mol.
Turning to GGACGCGGAAACGCACCC ((..(((....)))..)), in data set [1], the Tm is 33.7 °C. Also, in data set [2], the folding enthalpy is -10.1 kcal/mol.
For GGACGCGGAAACGTGTCC ((((.((....)).)))), in that order: 62.2 °C and -43.4 kcal/mol.
Taken in the same sequence, the figures for GGACGGGGAAACCTGTCC ((((.((....)).)))) were 56.8 °C and -44.5 kcal/mol.
As for GGACTACGAAAGTACTCC (((.(((....))).))), the Tm in data set [1] worked out at 34.9 °C. Besides, the folding enthalpy in data set [2] was -13.3 kcal/mol.
For GGACTACGAAAGTATTCC (((.(((....))).))), in that order: 39.2 °C and -34.8 kcal/mol.
Taken in the same sequence, the figures for GGACTAGGAAACTAGCCC ((.((((....)))).)) were 42.1 °C and -24.5 kcal/mol.
Consider GGACTAGGAAACTAGTCC (((((((....))))))), for which, in data set [1], the Tm stood at 61.5 °C. The folding enthalpy in data set [2] is -44 kcal/mol.
Take GGACTAGGAAACTAGTTC (.(((((....))))).): the Tm in data set [1] came to 41.3 °C. In data set [2], the folding enthalpy was -31.9 kcal/mol.
Consider GGACTCGAAAGAGCATCC ((((((....)))..))), for which, in data set [1], the Tm was 24.9 °C. In addition, the folding enthalpy in data set [2] was -9.49 kcal/mol.
GGACTCGAAAGAGGATCC ((((((....)))..))): the Tm in data set [1] turned out to be 37 °C. Besides, the folding enthalpy in data set [2] was -17.9 kcal/mol.
GGACTCGAAAGAGGCTCC ((((((....)))..))): the Tm in data set [1] is 48.9 °C. Further, the folding enthalpy in data set [2] was -13.3 kcal/mol.
Take GGACTCGAAAGAGTTTCC ((((((....)))..))): the Tm in data set [1] was 36.8 °C. Further, the folding enthalpy in data set [2] was -13.8 kcal/mol.
GGACTCGGAAACGAATCC (((.(((....))).))): the Tm in data set [1] was 40.9 °C. Further, the folding enthalpy in data set [2] was -26.7 kcal/mol.
For the sequence GGACTCGGAAACGGGTCC ((((.((....)).)))), the Tm in data set [1] was determined as 57.4 °C. Besides, the folding enthalpy in data set [2] is -36.4 kcal/mol.
Taken in the same sequence, the figures for GGACTGAAAAGTCC (((((....))))) were 59.9 °C and -25.9 kcal/mol.
Taken in the same sequence, the figures for GGACTGGAAACAGTCC ((((((....)))))) were 59.8 °C and -30.2 kcal/mol.
For GGACTGGCGAAAGCCTCC (((..(((....)))))), in that order: 31.6 °C and -9.14 kcal/mol.
Turning to GGACTGGGAAACCGGTCC ((((.((....)).)))), the Tm in data set [1] worked out at 58.6 °C. Moreover, the folding enthalpy in data set [2] was -39.9 kcal/mol.
Take GGACTGGGAAACTGGTCC ((((..(....)..)))): the Tm in data set [1] stood at 45.5 °C. The folding enthalpy in data set [2] is -25 kcal/mol.
Regarding GGACTTCGAAAGAATCC (((.(((....)))))), in data set [1], the Tm turned out to be 35.2 °C. For the same sequence, the folding enthalpy in data set [2] was -21.7 kcal/mol.
For GGACTTCGAAAGAATTCC (((.(((....))).))), in that order: 36.8 °C and -31.9 kcal/mol.
For GGACTTGGAAACAAGTCC (((((((....))))))), in that order: 64.7 °C and -51.1 kcal/mol.
GGACTTGGAAACGAGTCC (((((.(....).))))): in data set [1], the Tm stood at 52.4 °C. In data set [2], the folding enthalpy was -39.4 kcal/mol.
For GGAGAAGGAAACTCCTCC ((((.((....)).)))), in that order: 36 °C and -22.6 kcal/mol.
With GGAGACGAAAGTCCATCC ((((((....)))..))), the Tm in data set [1] turned out to be 30.3 °C. The folding enthalpy in data set [2] is -10.1 kcal/mol.
